What was measured:
[1] = tested on: LoVo; assay: The compound was tested in vitro for cytotoxic activity against Doxorubicin resistant LoVo/Dx human colon adenocarcinoma cell line; assay type: functional, cell-based
Procedure, shortened: (§1)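 LoVo and doxorubicin-resistant LoVo/Dx monolayers grown in Ham's F-12 with 10% fetal calf serum, penicillin/streptomycin, L-glutamine and MEM vitamins, 37 °C, 5% CO2. Log-phase cells seeded at 0.02×10^6 cells/mL. Exposure 72 h. Growth measured by cellular protein content. EC50 is the concentration giving 50% growth inhibition. At least five runs, mean ± SEM.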

[2] = tested on: L1210; assay: The compound was tested in vitro for cytotoxic activity against L1210 Murine leukemia cell line; assay type: functional, cell-based; conditions: Mus musculus
Procedure, shortened: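 Murine L1210 leukemia cells grown in suspension in RPMI 1640 with 5% fetal calf serum and penicillin/streptomycin, 37 °C, 5% CO2, passaged every 2–3 days. Log-phase cells seeded at 0.05×10^6 cells/mL. Exposure 48 h. Growth read by cellular protein content. EC50 is the concentration giving 50% growth inhibition. At least five runs, mean ± SEM.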

[3] = tested on: LoVo; assay: The compound was tested in vitro for cytotoxic activity against sensitive LoVo human colon adenocarcinoma cell line; assay type: functional, cell-based; procedure, shortened: as §1
[4] = Resistance Index is the ratio of EC50 of LoVo/Dx cell line and EC50 of LoVo cell line; assay type: functional
[5] = tested on: Mus musculus; assay: The compound was tested for anti tumor activity against P388 Murine Leukemia (%T/C = ratio of survival time of the treated to the control mice) at 0.19 mg/kg; assay type: functional
Procedure, shortened: (§2)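 P388 leukemia cells, 10^6 per mouse, given ip on day 0 to (BALB/c × DBA/2) F1 hybrid mice; line kept by ip passage in DBA/2 mice. Groups of 6 treated and 12 control mice. %T/C = mean survival time of treated / control × 100; ≥125 taken as significant.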

[6] = tested on: Mus musculus; assay: The compound was tested for anti tumor activity against P388 Murine Leukemia (%T/C = ratio of survival time of the treated to the control mice) at 0.39 mg/kg; assay type: functional; procedure, shortened: as §2
[7] = tested on: Mus musculus; assay: The compound was tested for anti tumor activity against P388 Murine Leukemia (%T/C = ratio of survival time of the treated to the control mice) at 0.78 mg/kg; assay type: functional; procedure, shortened: as §2
[8] = tested on: Mus musculus; assay: The compound was tested for anti tumor activity against P388 Murine Leukemia (%T/C = ratio of survival time of the treated to the control mice) at 1.56 mg/kg; assay type: functional; procedure, shortened: as §2
[9] = tested on: Mus musculus; assay: The compound was tested for anti tumor activity against P388 Murine Leukemia (%T/C = ratio of survival time of the treated to the control mice) at 3.12 mg/kg; assay type: functional; procedure, shortened: as §2
[10] = species: Mus musculus; assay: The compound was tested for toxicity (number of toxic deaths/total number of mice 7 days after the day 5 injection); 0/6; assay type: organism-based; conditions: in vivo, 168 h
[11] = species: Mus musculus; assay: The compound was tested for toxicity (number of toxic deaths/total number of mice 7 days after the day 5 injection); 1/6; assay type: organism-based; conditions: in vivo, 168 h
[12] = species: Mus musculus; assay: The compound was tested for toxicity (number of toxic deaths/total number of mice 7 days after the day 5 injection); 6/6; assay type: organism-based; conditions: in vivo, 168 h

Structure (SMILES)	EC50 [1] [nM]	EC50 [2] [nM]	EC50 [3] [nM]	Resistance index [4]	T/C [5] [%]	T/C [6] [%]	T/C [7] [%]	T/C [8] [%]	T/C [9] [%]	Toxicity [10]	Toxicity [11]	Toxicity [12]
CCN(CC)CCNc1ccc2c(=O)n(CCN(C)C)c(=O)n3c4ccccc4c(=O)c1c23.Cl	100	52	52	1.9	–	–	–	–	–	–	–	–
CN(C)CCNc1ccc2c(=O)n(CCN(C)C)c(=O)n3c4ccccc4c(=O)c1c23.Cl	–	2.2	–	–	166	222	222	100	70	0	1	6
CN(C)CCCNc1ccc2c(=O)n(CCN(C)C)c(=O)n3c4ccccc4c(=O)c1c23.Cl	160	63	190	0.8	–	–	–	–	–	–	–	–
CN(C)CCn1c(=O)c2ccc(NCCNCCO)c3c(=O)c4ccccc4n(c1=O)c23.Cl	230	4.5	30	7.7	189	244	233	167	70	0	–	6
Cl.O=C1c2ccccc2C(=O)c2c(NCCNCCO)ccc(NCCNCCO)c21	36800	350	640	57.5	–	–	–	–	–	–	–	–
CN(C)CCn1c(=O)c2ccc(Cl)c3c(=O)c4ccccc4n(c1=O)c23.Cl	1400	500	1200	1.2	–	–	–	–	–	–	–	–
CN(C)CCn1c(=O)c2ccc(NCCN3CCNCC3)c3c(=O)c4ccccc4n(c1=O)c23.Cl	1000	210	850	1.2	–	–	–	–	–	–	–	–
